ChEMBL document CHEMBL3044834, “Novel protoporphyrinogen oxidase inhibitors: 3H-pyrazolo[3,4-d][1,2,3]triazin-4-one derivatives” (J Agric Food Chem, 2008)

Columns and labels:
Type in all cases: functional
Echinochloa crus-galli [1] = experiment: Herbicidal activity against Echinochloa crus-galli (barnyard grass) assessed as inhibition of fresh weed plant weight at 93.75 g/ha using pre-emergence treatment protocol
Amaranthus retroflexus [2] = experiment: Herbicidal activity against Amaranthus retroflexus assessed as inhibition of fresh weed plant weight at 45 g/ha using pre-emergence treatment protocol
Digitaria sanguinalis [3] = experiment: Herbicidal activity against Digitaria sanguinalis (hairy crabgrass) assessed as inhibition of fresh weed plant weight at 1500 g/ha using pre-emergence treatment protocol
Echinochloa crus-galli [4] = experiment: Herbicidal activity against Echinochloa crus-galli (barnyard grass) assessed as inhibition of fresh weed plant weight at 750 g/ha using post-emergence treatment protocol
Procedure, shortened: (§1)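 Test compounds made up as emulsions by dissolving in 100 µL N,N-dimethylformamide, then adding a little Tween 20 and water. For post-emergence, weed seedlings at one leaf and one stem were sprayed at the same rates as the pre-emergence test. Fresh weight was recorded 15 days after treatment and expressed as percent inhibition versus controls. All treatments were run in triplicate.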

Digitaria sanguinalis [5] = experiment: Herbicidal activity against Digitaria sanguinalis (hairy crabgrass) assessed as inhibition of fresh weed plant weight at 187.5 g/ha using post-emergence treatment protocol; procedure, shortened: as §1
Amaranthus retroflexus [6] = experiment: Herbicidal activity against Amaranthus retroflexus assessed as inhibition of fresh weed plant weight at 750 g/ha using pre-emergence treatment protocol; procedure, shortened: as §1
Digitaria sanguinalis [7] = experiment: Herbicidal activity against Digitaria sanguinalis (hairy crabgrass) assessed as inhibition of fresh weed plant weight at 93.75 g/ha using post-emergence treatment protocol; procedure, shortened: as §1
Echinochloa crus-galli [8] = experiment: Herbicidal activity against Echinochloa crus-galli (barnyard grass) assessed as inhibition of fresh weed plant weight at 750 g/ha using pre-emergence treatment protocol
Amaranthus retroflexus [9] = experiment: Herbicidal activity against Amaranthus retroflexus assessed as inhibition of fresh weed plant weight at 93.75 g/ha using pre-emergence treatment protocol
[10] = system: Brassica rapa subsp. oleifera; experiment: Herbicidal activity against Brassica rapa subsp. oleifera assessed as inhibition of fresh weed plant weight at 1500 g/ha using pre-emergence treatment protocol
Echinochloa crus-galli [11] = experiment: Herbicidal activity against Echinochloa crus-galli (barnyard grass) assessed as inhibition of fresh weed plant weight at 187.5 g/ha using post-emergence treatment protocol; procedure, shortened: as §1
Echinochloa crus-galli [12] = experiment: Herbicidal activity against Echinochloa crus-galli (barnyard grass) assessed as inhibition of fresh weed plant weight at 375 g/ha using post-emergence treatment protocol; procedure, shortened: as §1
[13] = system: Brassica rapa subsp. oleifera; experiment: Herbicidal activity against Brassica rapa subsp. oleifera assessed as inhibition of fresh weed plant weight at 93.75 g/ha using pre-emergence treatment protocol
[14] = system: Brassica rapa subsp. oleifera; experiment: Herbicidal activity against Brassica rapa subsp. oleifera assessed as inhibition of fresh weed plant weight at 45 g/ha using pre-emergence treatment protocol
Echinochloa crus-galli [15] = experiment: Herbicidal activity against Echinochloa crus-galli (barnyard grass) assessed as inhibition of fresh weed plant weight at 22.5 g/ha using pre-emergence treatment protocol; procedure, shortened: as §1
[16] = system: Brassica rapa subsp. oleifera; experiment: Herbicidal activity against Brassica rapa subsp. oleifera assessed as inhibition of fresh weed plant weight at 1500 g/ha using post-emergence treatment protocol; procedure, shortened: as §1
Echinochloa crus-galli [17] = experiment: Herbicidal activity against Echinochloa crus-galli (barnyard grass) assessed as inhibition of fresh weed plant weight at 1500 g/ha using pre-emergence treatment protocol
Echinochloa crus-galli [18] = experiment: Herbicidal activity against Echinochloa crus-galli (barnyard grass) assessed as inhibition of fresh weed plant weight at 375 g/ha using pre-emergence treatment protocol; procedure, shortened: as §1
Echinochloa crus-galli [19] = experiment: Herbicidal activity against Echinochloa crus-galli (barnyard grass) assessed as inhibition of fresh weed plant weight at 93.75 g/ha using post-emergence treatment protocol; procedure, shortened: as §1
Digitaria sanguinalis [20] = experiment: Herbicidal activity against Digitaria sanguinalis (hairy crabgrass) assessed as inhibition of fresh weed plant weight at 375 g/ha using pre-emergence treatment protocol
Amaranthus retroflexus [21] = experiment: Herbicidal activity against Amaranthus retroflexus assessed as inhibition of fresh weed plant weight at 22.5 g/ha using pre-emergence treatment protocol
Digitaria sanguinalis [22] = experiment: Herbicidal activity against Digitaria sanguinalis (hairy crabgrass) assessed as inhibition of fresh weed plant weight at 1500 g/ha using post-emergence treatment protocol; procedure, shortened: as §1
[23] = system: Brassica rapa subsp. oleifera; experiment: Herbicidal activity against Brassica rapa subsp. oleifera assessed as inhibition of fresh weed plant weight at 375 g/ha using pre-emergence treatment protocol
[24] = system: Brassica rapa subsp. oleifera; experiment: Herbicidal activity against Brassica rapa subsp. oleifera assessed as inhibition of fresh weed plant weight at 93.75 g/ha using post-emergence treatment protocol; procedure, shortened: as §1
Amaranthus retroflexus [25] = experiment: Herbicidal activity against Amaranthus retroflexus assessed as inhibition of fresh weed plant weight at 375 g/ha using pre-emergence treatment protocol
[26] = system: Brassica rapa subsp. oleifera; experiment: Herbicidal activity against Brassica rapa subsp. oleifera assessed as inhibition of fresh weed plant weight at 750 g/ha using pre-emergence treatment protocol
Digitaria sanguinalis [27] = experiment: Herbicidal activity against Digitaria sanguinalis (hairy crabgrass) assessed as inhibition of fresh weed plant weight at 22.5 g/ha using pre-emergence treatment protocol
Amaranthus retroflexus [28] = experiment: Herbicidal activity against Amaranthus retroflexus assessed as inhibition of fresh weed plant weight at 1500 g/ha using pre-emergence treatment protocol
Amaranthus retroflexus [29] = experiment: Herbicidal activity against Amaranthus retroflexus assessed as inhibition of fresh weed plant weight at 375 g/ha using post-emergence treatment protocol; procedure, shortened: as §1
[30] = system: Brassica rapa subsp. oleifera; experiment: Herbicidal activity against Brassica rapa subsp. oleifera assessed as inhibition of fresh weed plant weight at 375 g/ha using post-emergence treatment protocol; procedure, shortened: as §1
Amaranthus retroflexus [31] = experiment: Herbicidal activity against Amaranthus retroflexus assessed as inhibition of fresh weed plant weight at 187.5 g/ha using pre-emergence treatment protocol
Digitaria sanguinalis [32] = experiment: Herbicidal activity against Digitaria sanguinalis (hairy crabgrass) assessed as inhibition of fresh weed plant weight at 750 g/ha using post-emergence treatment protocol; procedure, shortened: as §1
Amaranthus retroflexus [33] = experiment: Herbicidal activity against Amaranthus retroflexus assessed as inhibition of fresh weed plant weight at 93.75 g/ha using post-emergence treatment protocol; procedure, shortened: as §1
Digitaria sanguinalis [34] = experiment: Herbicidal activity against Digitaria sanguinalis (hairy crabgrass) assessed as inhibition of fresh weed plant weight at 187.5 g/ha using pre-emergence treatment protocol
[35] = system: Brassica rapa subsp. oleifera; experiment: Herbicidal activity against Brassica rapa subsp. oleifera assessed as inhibition of fresh weed plant weight at 22.5 g/ha using pre-emergence treatment protocol
Digitaria sanguinalis [36] = experiment: Herbicidal activity against Digitaria sanguinalis (hairy crabgrass) assessed as inhibition of fresh weed plant weight at 750 g/ha using pre-emergence treatment protocol
Echinochloa crus-galli [37] = experiment: Herbicidal activity against Echinochloa crus-galli (barnyard grass) assessed as inhibition of fresh weed plant weight at 1500 g/ha using post-emergence treatment protocol; procedure, shortened: as §1
Digitaria sanguinalis [38] = experiment: Herbicidal activity against Digitaria sanguinalis (hairy crabgrass) assessed as inhibition of fresh weed plant weight at 93.75 g/ha using pre-emergence treatment protocol
[39] = system: Brassica rapa subsp. oleifera; experiment: Herbicidal activity against Brassica rapa subsp. oleifera assessed as inhibition of fresh weed plant weight at 187.5 g/ha using pre-emergence treatment protocol
[40] = system: Brassica rapa subsp. oleifera; experiment: Herbicidal activity against Brassica rapa subsp. oleifera assessed as inhibition of fresh weed plant weight at 750 g/ha using post-emergence treatment protocol; procedure, shortened: as §1
Echinochloa crus-galli [41] = experiment: Herbicidal activity against Echinochloa crus-galli (barnyard grass) assessed as inhibition of fresh weed plant weight at 187.5 g/ha using pre-emergence treatment protocol; procedure, shortened: as §1
[42] = system: Brassica rapa subsp. oleifera; experiment: Herbicidal activity against Brassica rapa subsp. oleifera assessed as inhibition of fresh weed plant weight at 187.5 g/ha using post-emergence treatment protocol; procedure, shortened: as §1
Amaranthus retroflexus [43] = experiment: Herbicidal activity against Amaranthus retroflexus assessed as inhibition of fresh weed plant weight at 187.5 g/ha using post-emergence treatment protocol; procedure, shortened: as §1
Amaranthus retroflexus [44] = experiment: Herbicidal activity against Amaranthus retroflexus assessed as inhibition of fresh weed plant weight at 750 g/ha using post-emergence treatment protocol; procedure, shortened: as §1
Amaranthus retroflexus [45] = experiment: Herbicidal activity against Amaranthus retroflexus assessed as inhibition of fresh weed plant weight at 1500 g/ha using post-emergence treatment protocol; procedure, shortened: as §1
Digitaria sanguinalis [46] = experiment: Herbicidal activity against Digitaria sanguinalis (hairy crabgrass) assessed as inhibition of fresh weed plant weight at 45 g/ha using pre-emergence treatment protocol
Echinochloa crus-galli [47] = experiment: Herbicidal activity against Echinochloa crus-galli (barnyard grass) assessed as inhibition of fresh weed plant weight at 45 g/ha using pre-emergence treatment protocol
Digitaria sanguinalis [48] = experiment: Herbicidal activity against Digitaria sanguinalis (hairy crabgrass) assessed as inhibition of fresh weed plant weight at 375 g/ha using post-emergence treatment protocol; procedure, shortened: as §1

## C#CCN1C(=O)COc2cc(F)c(-n3nnc4c(cnn4CC=C)c3=O)cc21
Echinochloa crus-galli [1]
  inhibition at 93.75 g/ha: 53.4%
Amaranthus retroflexus [2]
  inhibition at 45 g/ha: 86.2%
Digitaria sanguinalis [3]
  inhibition at 1500 g/ha: 100%
Echinochloa crus-galli [4]
  inhibition at 750 g/ha: 51.6%
Digitaria sanguinalis [5]
  inhibition at 187.5 g/ha: 0%
Amaranthus retroflexus [6]
  inhibition at 750 g/ha: 100%
Digitaria sanguinalis [7]
  inhibition at 93.75 g/ha: 0%
Echinochloa crus-galli [8]
  inhibition at 750 g/ha: 98.9%
Amaranthus retroflexus [9]
  inhibition at 93.75 g/ha: 100%
[10]
  inhibition at 1500 g/ha: 100%
Echinochloa crus-galli [11]
  inhibition at 187.5 g/ha: 27.8%
Echinochloa crus-galli [12]
  inhibition at 375 g/ha: 43.5%
[13]
  inhibition at 93.75 g/ha: 100%
[14]
  inhibition at 45 g/ha: 66.7%
Echinochloa crus-galli [15]
  inhibition at 22.5 g/ha: 25.1%
[16]
  inhibition at 1500 g/ha: 100%
Echinochloa crus-galli [17]
  inhibition at 1500 g/ha: 100%
Echinochloa crus-galli [18]
  inhibition at 375 g/ha: 97.3%
Echinochloa crus-galli [19]
  inhibition at 93.75 g/ha: 7%
Digitaria sanguinalis [20]
  inhibition at 375 g/ha: 100%
Amaranthus retroflexus [21]
  inhibition at 22.5 g/ha: 76.6%
Digitaria sanguinalis [22]
  inhibition at 1500 g/ha: 32.1%
[23]
  inhibition at 375 g/ha: 100%
[24]
  inhibition at 93.75 g/ha: 18.5%
Amaranthus retroflexus [25]
  inhibition at 375 g/ha: 100%
[26]
  inhibition at 750 g/ha: 100%
Digitaria sanguinalis [27]
  inhibition at 22.5 g/ha: 0%
Amaranthus retroflexus [28]
  inhibition at 1500 g/ha: 100%
Amaranthus retroflexus [29]
  inhibition at 375 g/ha: 83.5%
[30]
  inhibition at 375 g/ha: 100%
Amaranthus retroflexus [31]
  inhibition at 187.5 g/ha: 100%
Digitaria sanguinalis [32]
  inhibition at 750 g/ha: 16.7%
Amaranthus retroflexus [33]
  inhibition at 93.75 g/ha: 0%
Digitaria sanguinalis [34]
  inhibition at 187.5 g/ha: 77.6%
[35]
  inhibition at 22.5 g/ha: 22.3%
Digitaria sanguinalis [36]
  inhibition at 750 g/ha: 100%
Echinochloa crus-galli [37]
  inhibition at 1500 g/ha: 85.2%
Digitaria sanguinalis [38]
  inhibition at 93.75 g/ha: 44.9%
[39]
  inhibition at 187.5 g/ha: 100%
[40]
  inhibition at 750 g/ha: 100%
Echinochloa crus-galli [41]
  inhibition at 187.5 g/ha: 63.7%
[42]
  inhibition at 187.5 g/ha: 72.9%
Amaranthus retroflexus [43]
  inhibition at 187.5 g/ha: 5.8%
Amaranthus retroflexus [44]
  inhibition at 750 g/ha: 100%
Amaranthus retroflexus [45]
  inhibition at 1500 g/ha: 100%
Digitaria sanguinalis [46]
  inhibition at 45 g/ha: 2.4%
Echinochloa crus-galli [47]
  inhibition at 45 g/ha: 34%
Digitaria sanguinalis [48]
  inhibition at 375 g/ha: 4.2%
